Assay results as given in paper PMC4080709 (Science translational medicine, 2014).

Assays:
[1] = cited from earlier work
[2] = system: CDV-5804PeH and Snyder Hill isolate; assay: in vitro efficacy testing against pathogenic CDV strains; format: cell-based, canine distemper virus; conditions: recombinant CDV-5804PeH and neuroadapted Snyder Hill isolate
How it was run: (§1)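 Virus yield reduction: cell-associated progeny titred by TCID₅₀. MeV is handled on Vero-hSLAM cells and CDV on Vero-cSLAM cells. Compound in DMSO. EC₅₀ from four-parameter variable-slope non-linear regression, with 95% asymmetric confidence intervals, from at least three independent experiments per virus. SI = CC₅₀/EC₅₀. MeV panel covers seven endemic genotypes; CDV strains are recombinant 5804PeH and Snyder Hill.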

CDV-5804PeH = assay: oral efficacy in ferrets infected intranasally with lethal CDV-5804PeH; format: in vivo, ferret
How it was run: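 Male and female adult European ferrets without CDV immunity, infected intranasally with 1×10⁵ TCID₅₀ CDV-5804PeH per animal (~10 LD₅₀). Dosing by gastric gavage at 50 mg/kg b.i.d. in PEG200/0.5% methylcellulose (10/90). Post-exposure arm starts 3 days post-infection and runs 14 days; controls receive vehicle. Daily clinical observation. Blood and weights taken days 0, 3, 7, 10, 14, then weekly. Survival analysed by log-rank (Mantel-Cox) test.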

MeV isolates = assay: in vitro efficacy testing against a panel of MeV isolates; format: cell-based, measles virus
How it was run: as §1

[3] = system: established human and animal cell lines and primary human PBMCs; assay: CytoTox96 non-radioactive cytotoxicity assay; format: cell-based
How it was run: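 CytoTox96 non-radioactive cytotoxicity assay; highest concentration tested 75 µM. Signal normalised to vehicle controls as %-toxicity = 100-((specific_490nm)/([…])*100). CC₅₀ derived from the mean of four replicates. Compound dissolved in DMSO. Cell lines kept at 37°C, 5% CO₂ in DMEM with 7.5% FBS.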

MeV polymerase complex = MeV polymerase complex (Measles virus, UniProt P12576); assay: minigenome luciferase replicon reporter assay, MeV; format: cell-based; conditions: 10 µM highest
[4] = single-dose oral PK study in ferrets; format: in vivo; conditions: ferret, single-dose p.o. 50 mg/kg
How it was run: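 Ferrets given a single oral dose of 50 mg/kg in PEG-200/0.5% methylcellulose (10/90) at time zero, with blood sampled at set time points afterwards. Plasma prepared from heparinised blood. Drug quantified by internal-standard, reversed-phase isocratic HPLC with positive-ion electrospray LC/MS/MS. PK parameters estimated by modelling software.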

[5] = system: CDV-5804PeH recombinants harboring L resistance mutations; assay: dose-response inhibition of resistant CDV-5804PeH recombinants; format: cell-based, canine distemper virus
How it was run: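 Candidate L resistance mutations introduced singly into the CDV-5804PeH background by site-directed mutagenesis. Recombinants recovered, and mutations confirmed by RT-PCR and cDNA sequencing. Dose-response inhibition measured as cell-associated viral titres (TCID₅₀ on Vero-cSLAM cells), as mean ± SD of at least three independent experiments. Four-parameter variable-slope regression.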

CDV polymerase complex = CDV polymerase complex (Canine distemper virus, UniProt P24658); assay: minigenome luciferase replicon reporter assay, CDV; format: cell-based; conditions: 10 µM highest
[6] = shelf-stability at ambient temperature; format: physicochemical
[7] = rat model; cited from earlier work
RSV polymerase complex = RSV polymerase complex (Human respiratory syncytial virus A, UniProt P28887); assay: minigenome luciferase replicon reporter assay, RSV; format: cell-based; conditions: 10 µM highest
serum protein binding = format: in vitro ADME

Chain of RSV polymerase complex (P28887 whole entry, one chain of several): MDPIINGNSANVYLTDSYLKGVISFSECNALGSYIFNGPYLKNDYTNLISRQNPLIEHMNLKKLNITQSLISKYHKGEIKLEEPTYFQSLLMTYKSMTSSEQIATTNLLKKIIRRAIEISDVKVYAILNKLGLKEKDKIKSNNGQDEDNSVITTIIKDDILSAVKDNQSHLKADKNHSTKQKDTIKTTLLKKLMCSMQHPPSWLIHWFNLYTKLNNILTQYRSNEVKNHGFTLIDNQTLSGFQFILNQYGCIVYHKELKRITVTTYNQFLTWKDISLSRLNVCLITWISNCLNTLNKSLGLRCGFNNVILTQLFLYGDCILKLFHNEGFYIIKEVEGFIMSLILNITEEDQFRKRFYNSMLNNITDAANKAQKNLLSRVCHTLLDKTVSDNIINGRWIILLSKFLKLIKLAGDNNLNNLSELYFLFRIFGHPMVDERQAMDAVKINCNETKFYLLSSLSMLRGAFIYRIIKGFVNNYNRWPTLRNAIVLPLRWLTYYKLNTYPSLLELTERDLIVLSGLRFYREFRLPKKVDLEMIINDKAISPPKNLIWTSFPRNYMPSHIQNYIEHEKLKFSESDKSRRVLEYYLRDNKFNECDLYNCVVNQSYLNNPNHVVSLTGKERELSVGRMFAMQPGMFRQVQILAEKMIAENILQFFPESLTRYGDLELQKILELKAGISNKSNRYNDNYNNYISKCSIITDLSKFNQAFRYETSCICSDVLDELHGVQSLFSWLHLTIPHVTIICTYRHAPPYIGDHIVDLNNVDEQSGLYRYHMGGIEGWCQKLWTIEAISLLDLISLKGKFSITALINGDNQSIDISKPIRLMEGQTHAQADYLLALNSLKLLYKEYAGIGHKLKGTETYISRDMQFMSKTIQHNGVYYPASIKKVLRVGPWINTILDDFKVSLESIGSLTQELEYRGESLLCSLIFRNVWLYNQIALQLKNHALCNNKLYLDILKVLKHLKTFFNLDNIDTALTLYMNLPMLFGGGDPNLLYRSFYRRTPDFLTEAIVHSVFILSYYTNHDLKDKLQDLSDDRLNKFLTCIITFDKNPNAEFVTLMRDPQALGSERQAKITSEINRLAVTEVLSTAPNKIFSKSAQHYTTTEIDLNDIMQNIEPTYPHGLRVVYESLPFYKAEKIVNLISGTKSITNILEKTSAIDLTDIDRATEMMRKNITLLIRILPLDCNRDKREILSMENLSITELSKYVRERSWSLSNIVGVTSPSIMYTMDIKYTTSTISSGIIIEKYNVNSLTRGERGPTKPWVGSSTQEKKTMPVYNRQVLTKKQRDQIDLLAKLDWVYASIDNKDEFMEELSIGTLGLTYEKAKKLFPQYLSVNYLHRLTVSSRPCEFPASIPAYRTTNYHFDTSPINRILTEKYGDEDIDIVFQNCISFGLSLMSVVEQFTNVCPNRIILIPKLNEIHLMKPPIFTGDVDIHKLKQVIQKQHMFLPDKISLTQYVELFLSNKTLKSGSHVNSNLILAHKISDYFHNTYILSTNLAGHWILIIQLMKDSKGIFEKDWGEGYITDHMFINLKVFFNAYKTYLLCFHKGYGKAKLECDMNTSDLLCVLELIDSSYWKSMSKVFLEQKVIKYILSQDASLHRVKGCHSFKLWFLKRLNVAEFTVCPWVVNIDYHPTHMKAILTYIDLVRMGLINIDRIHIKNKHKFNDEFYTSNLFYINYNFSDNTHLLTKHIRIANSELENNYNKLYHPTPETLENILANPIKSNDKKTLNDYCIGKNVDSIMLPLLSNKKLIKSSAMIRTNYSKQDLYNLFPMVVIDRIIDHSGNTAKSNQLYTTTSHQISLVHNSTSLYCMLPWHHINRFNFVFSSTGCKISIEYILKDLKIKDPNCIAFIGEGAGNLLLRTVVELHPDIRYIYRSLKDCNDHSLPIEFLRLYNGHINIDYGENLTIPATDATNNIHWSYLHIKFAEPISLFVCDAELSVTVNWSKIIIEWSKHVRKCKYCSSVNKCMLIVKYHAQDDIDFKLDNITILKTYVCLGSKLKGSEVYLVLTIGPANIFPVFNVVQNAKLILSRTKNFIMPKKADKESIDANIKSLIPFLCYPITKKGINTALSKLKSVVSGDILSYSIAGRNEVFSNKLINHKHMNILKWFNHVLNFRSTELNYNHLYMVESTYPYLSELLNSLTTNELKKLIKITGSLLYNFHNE
Chain of CDV polymerase complex (P06940 whole entry): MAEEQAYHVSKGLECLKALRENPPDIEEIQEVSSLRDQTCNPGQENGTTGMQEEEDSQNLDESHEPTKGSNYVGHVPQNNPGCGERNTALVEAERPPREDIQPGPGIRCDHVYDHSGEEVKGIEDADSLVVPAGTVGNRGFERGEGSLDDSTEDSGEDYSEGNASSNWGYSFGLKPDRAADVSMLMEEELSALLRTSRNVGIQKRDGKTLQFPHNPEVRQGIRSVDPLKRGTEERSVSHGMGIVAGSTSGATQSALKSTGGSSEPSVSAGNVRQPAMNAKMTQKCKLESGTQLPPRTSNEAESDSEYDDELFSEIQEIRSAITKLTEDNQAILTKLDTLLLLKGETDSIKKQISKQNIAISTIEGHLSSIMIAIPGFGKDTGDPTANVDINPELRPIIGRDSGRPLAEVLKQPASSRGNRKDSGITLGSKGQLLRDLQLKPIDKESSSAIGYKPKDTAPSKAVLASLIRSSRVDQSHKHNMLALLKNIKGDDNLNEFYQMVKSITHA
Chain of CDV polymerase complex (P24658 whole entry): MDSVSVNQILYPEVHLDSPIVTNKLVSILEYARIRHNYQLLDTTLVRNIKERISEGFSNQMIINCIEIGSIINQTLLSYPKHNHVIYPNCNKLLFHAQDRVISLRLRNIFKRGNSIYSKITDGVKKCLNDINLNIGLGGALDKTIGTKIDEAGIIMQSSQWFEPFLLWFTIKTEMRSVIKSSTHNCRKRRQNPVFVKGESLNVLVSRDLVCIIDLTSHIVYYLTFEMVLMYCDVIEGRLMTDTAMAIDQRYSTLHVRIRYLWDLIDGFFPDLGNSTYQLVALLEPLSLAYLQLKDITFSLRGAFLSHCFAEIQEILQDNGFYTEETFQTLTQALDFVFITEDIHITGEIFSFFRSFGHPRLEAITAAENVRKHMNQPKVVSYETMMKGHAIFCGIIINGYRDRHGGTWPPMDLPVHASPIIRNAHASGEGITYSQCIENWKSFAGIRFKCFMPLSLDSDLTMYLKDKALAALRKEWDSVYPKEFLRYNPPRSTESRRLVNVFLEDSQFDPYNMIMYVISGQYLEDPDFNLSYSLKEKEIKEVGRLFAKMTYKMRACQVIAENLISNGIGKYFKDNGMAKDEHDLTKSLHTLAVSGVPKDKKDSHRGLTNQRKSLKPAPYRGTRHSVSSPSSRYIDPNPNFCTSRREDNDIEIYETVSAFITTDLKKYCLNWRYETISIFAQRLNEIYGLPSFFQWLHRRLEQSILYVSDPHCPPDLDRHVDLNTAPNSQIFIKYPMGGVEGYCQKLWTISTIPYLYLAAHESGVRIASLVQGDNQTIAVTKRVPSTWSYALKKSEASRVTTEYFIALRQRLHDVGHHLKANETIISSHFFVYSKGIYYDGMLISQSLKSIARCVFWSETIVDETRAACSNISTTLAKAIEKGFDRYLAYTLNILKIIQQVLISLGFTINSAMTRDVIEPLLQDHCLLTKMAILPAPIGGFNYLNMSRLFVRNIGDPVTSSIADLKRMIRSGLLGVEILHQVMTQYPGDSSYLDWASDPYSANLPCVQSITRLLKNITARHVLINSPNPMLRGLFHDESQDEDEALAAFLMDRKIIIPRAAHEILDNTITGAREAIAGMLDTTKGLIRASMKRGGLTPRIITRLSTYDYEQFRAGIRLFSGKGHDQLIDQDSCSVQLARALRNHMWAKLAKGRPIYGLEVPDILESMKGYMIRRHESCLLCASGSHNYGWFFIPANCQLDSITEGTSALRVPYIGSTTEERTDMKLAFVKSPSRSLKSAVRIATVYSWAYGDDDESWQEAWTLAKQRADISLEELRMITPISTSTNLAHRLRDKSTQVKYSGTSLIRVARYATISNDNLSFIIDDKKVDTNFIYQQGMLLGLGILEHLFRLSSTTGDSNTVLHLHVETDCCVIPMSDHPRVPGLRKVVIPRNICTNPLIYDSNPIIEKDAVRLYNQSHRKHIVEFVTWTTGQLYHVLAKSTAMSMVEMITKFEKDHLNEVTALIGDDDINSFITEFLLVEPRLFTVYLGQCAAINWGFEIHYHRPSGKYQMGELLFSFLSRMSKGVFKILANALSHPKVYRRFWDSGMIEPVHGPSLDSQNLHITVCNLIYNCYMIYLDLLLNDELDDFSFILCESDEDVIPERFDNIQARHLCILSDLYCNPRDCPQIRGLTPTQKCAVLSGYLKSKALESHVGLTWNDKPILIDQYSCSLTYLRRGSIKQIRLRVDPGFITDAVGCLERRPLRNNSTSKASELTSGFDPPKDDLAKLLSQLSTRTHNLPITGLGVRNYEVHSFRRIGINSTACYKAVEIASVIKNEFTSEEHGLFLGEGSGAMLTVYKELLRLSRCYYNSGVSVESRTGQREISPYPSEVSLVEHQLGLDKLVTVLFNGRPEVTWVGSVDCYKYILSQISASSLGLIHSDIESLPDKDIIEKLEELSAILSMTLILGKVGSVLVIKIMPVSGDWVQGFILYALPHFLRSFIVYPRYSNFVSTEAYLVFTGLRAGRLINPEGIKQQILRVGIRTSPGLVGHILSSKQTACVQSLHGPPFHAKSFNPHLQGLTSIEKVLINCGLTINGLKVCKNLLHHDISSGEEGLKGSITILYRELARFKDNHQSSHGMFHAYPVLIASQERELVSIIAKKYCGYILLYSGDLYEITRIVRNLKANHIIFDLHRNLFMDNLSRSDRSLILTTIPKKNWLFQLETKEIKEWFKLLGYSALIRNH

Cn1nc(C(F)(F)F)cc1C(=O)Nc1ccc(S(=O)(=O)N2CCCC[C@H]2CCN2CCOCC2)cc1 [ERDRP-0519]
bidirectional membrane permeability [1]: high | potency reduction against CDV strains relative to MeV [2]: approximately 2 fold | PBMC responsiveness (PHA-stimulated proliferation) (CDV-5804PeH; PET group): only transiently impaired | clinical signs of disease (CDV-5804PeH; PET group): remained subclinical | humoral response (neutralizing antibodies) (CDV-5804PeH; PET group): strong humoral response | signs of compound-induced toxicity (CDV-5804PeH; PET group, 50 mg/kg p.o. b.i.d. for 14 days): not observed signs of compound-induced toxicity | prolongation of survival of treated ferrets (CDV-5804PeH; pre-exposure prophylaxis): up to 2 fold | animal survival (CDV-5804PeH; prophylactic dosing, 50 mg/kg p.o. b.i.d. from 24 hours pre-infection): significantly prolonged animal survival | interferon induction levels in PBMCs (CDV-5804PeH; prophylactically treated animals): low interferon induction levels | clearance of infection (CDV-5804PeH; therapeutically dosed animals, by day 28 pI): completely cleared the infection | selectivity indices (SI), CC50/EC50 (MeV isolates; against all MeV targets analyzed): > 200 | antiviral potency (MeV isolates; panel of MeV isolates representing clades currently endemic worldwide): nanomolar | cytotoxicity [3]: low cytotoxicity | inhibition of RdRp (replicon reporter) activity (MeV polymerase complex): potently inhibited | peak plasma concentration ([4]; PEG-200/0.5% methylcellulose (10/90)): exceeded 1,500 ng/ml | peak plasma concentration ([4]; converted from ng/ml): approximately 3.5 µM | increase in EC90 concentration versus standard CDV-5804PeH ([5]; CDV-5804PeH-LG835R): approximately 8 fold | increase in EC90 concentration versus standard CDV-5804PeH ([5]; CDV-5804PeH-LH589Y): approximately 8 fold | increase in EC90 concentration versus standard CDV-5804PeH ([5]; CDV-5804PeH-LH816L): approximately 8 fold | increase in EC90 concentration versus standard CDV-5804PeH ([5]; CDV-5804PeH-LN398D): approximately 2 fold | increase in EC90 concentration versus standard CDV-5804PeH ([5]; CDV-5804PeH-LT751I): > 20 fold | increase in EC90 concentration versus standard CDV-5804PeH ([5]; CDV-5804PeH-LT776A): > 20 fold | inhibition of RdRp (replicon reporter) activity (CDV polymerase complex): potently inhibited | shelf-stability [6]: exceeded one year without loss of activity | oral availability [7]: 39% | inhibition of RdRp (replicon reporter) activity (RSV polymerase complex): not blocked | serum protein binding (serum protein binding): < 95%
